Test results published in ChEMBL document CHEMBL1806410, “Design and synthesis of pyridine-substituted itraconazole analogues with improved antifungal activities, water solubility and bioavailability” (Bioorg Med Chem Lett, 2011).
≈ marks a conversion by molar mass, not a printed value.

Tests used:
Candida albicans [1] = experiment: Antifungal activity against Candida albicans JLC 30364 by broth microdilution method; format: functional
Procedure, shortened: (§1)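 MICs were determined by broth microdilution following NCCLS guidelines (M38-P for filamentous fungi). The panel covered four yeast species and two Aspergillus species, with two strains per species. Itraconazole served as positive control.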

Candida albicans [2] = experiment: Antifungal activity against Candida albicans JLC 31374 by broth microdilution method; format: functional; procedure, shortened: as §1
Candida parapsilosis [3] = experiment: Antifungal activity against Candida parapsilosis JLC 30365 by broth microdilution method; format: functional; settings: Lodderomyces parapsilosis; procedure, shortened: as §1
Candida parapsilosis [4] = experiment: Antifungal activity against Candida parapsilosis JLC 30275 by broth microdilution method; format: functional; settings: Lodderomyces parapsilosis; procedure, shortened: as §1
Pichia kudriavzevii [5] = experiment: Antifungal activity against Candida krusei JLC 30366 by broth microdilution method; format: functional; procedure, shortened: as §1
Pichia kudriavzevii [6] = experiment: Antifungal activity against Candida krusei JLC 30386 by broth microdilution method; format: functional; procedure, shortened: as §1
Cryptococcus neoformans [7] = experiment: Antifungal activity against Cryptococcus neoformans JLC 50122 by broth microdilution method; format: functional; procedure, shortened: as §1
Cryptococcus neoformans [8] = experiment: Antifungal activity against Cryptococcus neoformans JLC 50123 by broth microdilution method; format: functional; procedure, shortened: as §1
Aspergillus fumigatus [9] = experiment: Antifungal activity against Aspergillus fumigatus JLC 30506 by broth microdilution method; format: functional; procedure, shortened: as §1
Aspergillus fumigatus [10] = experiment: Antifungal activity against Aspergillus fumigatus JLC 30883 by broth microdilution method; format: functional; procedure, shortened: as §1
Aspergillus flavus [11] = experiment: Antifungal activity against Aspergillus flavus JLC 30784 by broth microdilution method; format: functional; procedure, shortened: as §1
Aspergillus flavus [12] = experiment: Antifungal activity against Aspergillus flavus JLC 40437 by broth microdilution method; format: functional; procedure, shortened: as §1
[13] = Half life in rat at 10 mg/kg, po administered as single dose; format: ADME, organism-based; set-up: dose 10 mg/kg, route oral; settings: in vivo
Procedure, shortened: (§2)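 Rats received a single dose of compound, either oral (10 mg/kg) or intravenous (10, 5 or 2.5 mg/kg). Plasma levels were followed, and the reported parameters were Cmax, Tmax, AUC0–t, half-life, clearance and bioavailability (F).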

[14] = Solubility of the compound in water at pH 1.2; format: physicochemical
[15] = Cmax in rat at 10 mg/kg, po administered as single dose; format: ADME, organism-based; set-up: dose 10 mg/kg, route oral; settings: in vivo; procedure, shortened: as §2
[16] = Tmax in rat at 10 mg/kg, po administered as single dose; format: ADME, organism-based; set-up: dose 10 mg/kg, route oral; settings: in vivo; procedure, shortened: as §2
[17] = AUC (0 to t) in rat at 10 mg/kg, po administered as single dose; format: ADME, organism-based; set-up: dose 10 mg/kg, route oral; settings: plasma; procedure, shortened: as §2
[18] = Half life in rat at 10 mg/kg, iv administered as single dose; format: ADME, organism-based; set-up: dose 10 mg/kg, route intravenous; settings: in vivo; procedure, shortened: as §2
[19] = Clearance in rat at 10 mg/kg, iv administered as single dose; format: ADME, organism-based; set-up: dose 10 mg/kg, route intravenous; settings: in vivo; procedure, shortened: as §2
[20] = Oral bioavailability in rat at 10 mg/kg, administered as single dose; format: ADME, organism-based; settings: in vivo; procedure, shortened: as §2
[21] = AUC (0 to t) in rat at 10 mg/kg, iv administered as single dose; format: ADME, organism-based; set-up: dose 10 mg/kg, route intravenous; settings: plasma; procedure, shortened: as §2

MIC (Candida albicans [1]) [µg/mL] | MIC (Candida albicans [2]) [µg/mL] | MIC (Candida parapsilosis [3]) [µg/mL] | MIC (Candida parapsilosis [4]) [µg/mL] | MIC (Pichia kudriavzevii [5]) [µg/mL] | MIC (Pichia kudriavzevii [6]) [µg/mL] | MIC (Cryptococcus neoformans [7]) [µg/mL] | MIC (Cryptococcus neoformans [8]) [µg/mL] | MIC (Aspergillus fumigatus [9]) [µg/mL] | MIC (Aspergillus fumigatus [10]) [µg/mL] | MIC (Aspergillus flavus [11]) [µg/mL] | MIC (Aspergillus flavus [12]) [µg/mL] | SMILES | further results
< 0.0625 | < 0.0625 | < 0.0625 | < 0.0625 | 2 (≈ 2.9 µM) | 2 (≈ 2.9 µM) | 0.0625 (≈ 0.0906 µM) | 0.0625 (≈ 0.0906 µM) | 4 (≈ 5.8 µM) | 4 (≈ 5.8 µM) | 4 (≈ 5.8 µM) | 4 (≈ 5.8 µM) | CC(CCO)n1ncn(-c2ccc(N3CCN(c4ccc(OC[C@H]5CO[C@](Cn6cncn6)(c6ccc(F)cc6F)O5)cc4)CC3)nc2)c1=O (some centres not stated) | –
0.03 (≈ 0.0445 µM) | 0.03 (≈ 0.0445 µM) | 0.5 (≈ 0.742 µM) | 0.5 (≈ 0.742 µM) | 0.0625 (≈ 0.0928 µM) | 0.0625 (≈ 0.0928 µM) | 1 (≈ 1.48 µM) | 1 (≈ 1.48 µM) | 0.5 (≈ 0.742 µM) | 0.5 (≈ 0.742 µM) | 0.5 (≈ 0.742 µM) | 0.5 (≈ 0.742 µM) | CCC(C)n1ncn(-c2ccc(N3CCN(c4ccc(OC[C@H]5CO[C@](Cn6cncn6)(c6ccc(F)cc6F)O5)cc4)CC3)cn2)c1=O (some centres not stated) | –
0.015 (≈ 0.0223 µM) | 0.015 (≈ 0.0223 µM) | 0.25 (≈ 0.371 µM) | 0.25 (≈ 0.371 µM) | 0.125 (≈ 0.186 µM) | 0.125 (≈ 0.186 µM) | 0.25 (≈ 0.371 µM) | 0.25 (≈ 0.371 µM) | 0.125 (≈ 0.186 µM) | 0.125 (≈ 0.186 µM) | 0.0625 (≈ 0.0928 µM) | 0.0625 (≈ 0.0928 µM) | CC(C)Cn1ncn(-c2ccc(N3CCN(c4ccc(OC[C@H]5CO[C@](Cn6cncn6)(c6ccc(F)cc6F)O5)cc4)CC3)cn2)c1=O | –
0.0075 (≈ 0.0114 µM) | 0.0075 (≈ 0.0114 µM) | 0.25 (≈ 0.379 µM) | 0.25 (≈ 0.379 µM) | 0.0625 (≈ 0.0947 µM) | 0.0625 (≈ 0.0947 µM) | 0.25 (≈ 0.379 µM) | 0.25 (≈ 0.379 µM) | 0.125 (≈ 0.189 µM) | 0.125 (≈ 0.189 µM) | 0.125 (≈ 0.189 µM) | 0.125 (≈ 0.189 µM) | CC(C)n1ncn(-c2ccc(N3CCN(c4ccc(OC[C@H]5CO[C@](Cn6cncn6)(c6ccc(F)cc6F)O5)cc4)CC3)cn2)c1=O | half-life [13]: 3.45 h; solubility ([14]; water, read-out: solubility): 320 µg/mL (≈ 485 µM); Cmax [15]: 159 ng/mL; Tmax [16]: 3 h; AUC(0-t) [17]: 1220 ng·h/mL
0.0625 (≈ 0.0909 µM) | 0.0625 (≈ 0.0909 µM) | 0.5 (≈ 0.727 µM) | 0.5 (≈ 0.727 µM) | 0.125 (≈ 0.182 µM) | 0.125 (≈ 0.182 µM) | 0.125 (≈ 0.182 µM) | 0.125 (≈ 0.182 µM) | 0.5 (≈ 0.727 µM) | 0.5 (≈ 0.727 µM) | 0.0625 (≈ 0.0909 µM) | 0.0625 (≈ 0.0909 µM) | CCC(CC)n1ncn(-c2ccc(N3CCN(c4ccc(OC[C@H]5CO[C@](Cn6cncn6)(c6ccc(F)cc6F)O5)cc4)CC3)cn2)c1=O | –
0.0625 (≈ 0.0925 µM) | 0.0625 (≈ 0.0925 µM) | 0.5 (≈ 0.74 µM) | 0.5 (≈ 0.74 µM) | 0.0625 (≈ 0.0925 µM) | 0.0625 (≈ 0.0925 µM) | 0.0625 (≈ 0.0925 µM) | 0.0625 (≈ 0.0925 µM) | 1 (≈ 1.48 µM) | 1 (≈ 1.48 µM) | 0.125 (≈ 0.185 µM) | 0.125 (≈ 0.185 µM) | CC(CO)n1ncn(-c2ccc(N3CCN(c4ccc(OC[C@H]5CO[C@](Cn6cncn6)(c6ccc(F)cc6F)O5)cc4)CC3)cn2)c1=O (some centres not stated) | –
< 0.0156 | < 0.0156 | 0.0156 (≈ 0.0236 µM) | 0.0156 (≈ 0.0236 µM) | 0.03 (≈ 0.0453 µM) | 0.03 (≈ 0.0453 µM) | < 0.0156 | < 0.0156 | 0.5 (≈ 0.756 µM) | 0.5 (≈ 0.756 µM) | 0.03 (≈ 0.0453 µM) | 0.03 (≈ 0.0453 µM) | O=c1n(-c2ccc(N3CCN(c4ccc(OC[C@H]5CO[C@](Cn6cncn6)(c6ccc(F)cc6F)O5)cc4)CC3)cn2)cnn1CCO | –
< 0.0156 | < 0.0156 | < 0.0156 | < 0.0156 | < 0.0156 | < 0.0156 | 0.03 (≈ 0.0435 µM) | 0.03 (≈ 0.0435 µM) | 0.5 (≈ 0.725 µM) | 0.5 (≈ 0.725 µM) | 0.125 (≈ 0.181 µM) | 0.125 (≈ 0.181 µM) | CC(CO)Cn1ncn(-c2ccc(N3CCN(c4ccc(OC[C@H]5CO[C@](Cn6cncn6)(c6ccc(F)cc6F)O5)cc4)CC3)cn2)c1=O (some centres not stated) | –

SMILES | MIC (Candida albicans [1]) [µg/mL] | MIC (Candida albicans [2]) [µg/mL] | MIC (Candida parapsilosis [3]) [µg/mL] | MIC (Candida parapsilosis [4]) [µg/mL] | MIC (Pichia kudriavzevii [5]) [µg/mL] | MIC (Pichia kudriavzevii [6]) [µg/mL] | MIC (Cryptococcus neoformans [7]) [µg/mL] | MIC (Cryptococcus neoformans [8]) [µg/mL] | MIC (Aspergillus fumigatus [9]) [µg/mL] | MIC (Aspergillus fumigatus [10]) [µg/mL] | MIC (Aspergillus flavus [11]) [µg/mL] | MIC (Aspergillus flavus [12]) [µg/mL] | further results
CCC(C)n1ncn(-c2ccc(N3CCN(c4ccc(OCC5COC(Cn6cncn6)(c6ccc(Cl)cc6Cl)O5)cc4)CC3)cc2)c1=O (configuration not stated) [ITRACONAZOLE] | 0.125 (≈ 0.177 µM) | 0.125 (≈ 0.177 µM) | 0.25 (≈ 0.354 µM) | 0.25 (≈ 0.354 µM) | 0.0625 (≈ 0.0886 µM) | 0.0625 (≈ 0.0886 µM) | 1 (≈ 1.42 µM) | 1 (≈ 1.42 µM) | 0.25 (≈ 0.354 µM) | 0.25 (≈ 0.354 µM) | 0.125 (≈ 0.177 µM) | 0.125 (≈ 0.177 µM) | half-life [13]: 2.57 h; half-life [18]: 22 h; clearance [19]: 322 mL/min/kg; bioavailability [20]: 8%; solubility ([14]; buffer): 16 µg/mL (≈ 22.7 µM); Cmax [15]: 6.28 ng/mL; Tmax [16]: 3 h; AUC(0-t) [17]: 27.5 ng·h/mL; AUC(0-t) [21]: 343 ng·h/mL
